Data: ChEMBL document CHEMBL1129929, “Analogues of methotrexate in rheumatoid arthritis. 1. Effects of 10-deazaaminopterin analogues on type II collagen-induced arthritis in mice” (J Med Chem, 1997)
Blank lines part the entries; values can stand above or below the compound they belong to.

Tests used:
Mus musculus [1] = experiment: Incidence of disease(mouse type II collagen arthritis) was scored as the percentage of animals within each experimental group that exhibited joint or limb inflammation on day 23 at intraperitoneal dose of 9 mg/kg; type: functional
Summary of the method: (§1)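 DBA/1 mice were immunized with bovine type II collagen (modified Courtenay method), with a collagen booster on day 21. Compounds were given ip starting 2 days before the first collagen challenge and every 2 days thereafter. Incidence was the percentage of animals per group with joint or limb inflammation, scored on days 23, 30, 37 and 44.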

Mus musculus [2] = experiment: Tested for antiinflammatory activity on mouse type II collagen arthritis as Paw swelling* of all animals in each group on day 30 at intraperitoneal dose of 12 mg/kg; type: functional
Summary of the method: (§2)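 DBA/1 mice immunized with bovine type II collagen (Courtenay method, modified), antigen booster at day 21. Compounds given ip from 2 days before the first collagen challenge, then every 2 days. Hind paw dimensions (mm) measured for both limbs of all animals, expressed as mean ± SD. Eight mice per dose; untreated controls pooled from four experiments (48 animals).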

Mus musculus [3] = experiment: Incidence of disease(mouse type II collagen arthritis) was scored as the percentage of animals within each experimental group that exhibited joint or limb inflammation on day 30 at intraperitoneal of dose 15 mg/kg; type: functional; summary of the method: as §1
[4] = Concentration required to inhibit the growth of chang liver cells; type: functional; conditions: Homo sapiens
Mus musculus [5] = experiment: Tested for antiinflammatory activity on mouse type II collagen arthritis as Paw swelling* of all animals in each group on day 23 at intraperitoneal dose of 15 mg/kg; type: functional; summary of the method: as §2
Mus musculus [6] = experiment: Incidence of disease(mouse type II collagen arthritis) was scored as the percentage of animals within each experimental group that exhibited joint or limb inflammation on day 23 at intraperitoneal dose of 12 mg/kg; type: functional; summary of the method: as §1
Mus musculus [7] = experiment: Tested for antiinflammatory activity on mouse type II collagen arthritis as Paw swelling* of all animals in each group on day 44 at intraperitoneal dose of 12 mg/kg; type: functional; summary of the method: as §2
Mus musculus [8] = experiment: Tested for antiinflammatory activity on mouse type II collagen arthritis as Paw swelling* of all animals in each group on day 30 at intraperitoneal dose of 15 mg/kg; type: functional; summary of the method: as §2
Mus musculus [9] = experiment: Incidence of disease(mouse type II collagen arthritis) was scored as the percentage of animals within each experimental group that exhibited joint or limb inflammation on day 44 at intraperitoneal of dose 15 mg/kg; type: functional; summary of the method: as §1
Mus musculus [10] = experiment: Tested for antiinflammatory activity on mouse type II collagen arthritis as Paw swelling* of all animals in each group on day 30 at intraperitoneal dose of 9 mg/kg; type: functional; summary of the method: as §2
Mus musculus [11] = experiment: Incidence of disease(mouse type II collagen arthritis) was scored as the percentage of animals within each experimental group that exhibited joint or limb inflammation on day 30 at intraperitoneal of dose 12 mg/kg; type: functional; summary of the method: as §1
Mus musculus [12] = experiment: Incidence of disease(mouse type II collagen arthritis) was scored as the percentage of animals within each experimental group that exhibited joint or limb inflammation on day 37 at intraperitoneal of dose 9 mg/kg; type: functional; summary of the method: as §1
Mus musculus [13] = experiment: Incidence of disease(mouse type II collagen arthritis) was scored as the percentage of animals within each experimental group that exhibited joint or limb inflammation on day 44 at intraperitoneal of dose 9 mg/kg; type: functional; summary of the method: as §1
Mus musculus [14] = experiment: Incidence of disease(mouse type II collagen arthritis) was scored as the percentage of animals within each experimental group that exhibited joint or limb inflammation on day 37 at intraperitoneal of dose 12 mg/kg; type: functional; summary of the method: as §1
Mus musculus [15] = experiment: Incidence of disease(mouse type II collagen arthritis) was scored as the percentage of animals within each experimental group that exhibited joint or limb inflammation on day 37 at intraperitoneal of dose 15 mg/kg; type: functional; summary of the method: as §1
L1210 = experiment: Concentration required to inhibit the growth of L1210 cells; type: functional, cell-based; conditions: Mus musculus
Mus musculus [16] = experiment: Incidence of disease(mouse type II collagen arthritis) was scored as the percentage of animals within each experimental group that exhibited joint or limb inflammation on day 23 at intraperitoneal dose of 15 mg/kg; type: functional; summary of the method: as §1
Mus musculus [17] = experiment: Incidence of disease(mouse type II collagen arthritis) was scored as the percentage of animals within each experimental group that exhibited joint or limb inflammation on day 44 at intraperitoneal of dose 12 mg/kg; type: functional; summary of the method: as §1
Mus musculus [18] = experiment: Incidence of disease(mouse type II collagen arthritis) was scored as the percentage of animals within each experimental group that exhibited joint or limb inflammation on day 30 at intraperitoneal of dose 9 mg/kg; type: functional; summary of the method: as §1
Mus musculus [19] = experiment: Tested for antiinflammatory activity on mouse type II collagen arthritis as Paw swelling* of all animals in each group on day 23 at intraperitoneal dose of 9 mg/kg; type: functional; summary of the method: as §2
Mus musculus [20] = experiment: Tested for antiinflammatory activity on mouse type II collagen arthritis as Paw swelling* of all animals in each group on day 23 at intraperitoneal dose of 12 mg/kg; type: functional; summary of the method: as §2
Mus musculus [21] = experiment: Tested for antiinflammatory activity on mouse type II collagen arthritis as Paw swelling* of all animals in each group on day 44 at intraperitoneal dose of 9 mg/kg; type: functional; summary of the method: as §2
Mus musculus [22] = experiment: Tested for antiinflammatory activity on mouse type II collagen arthritis as Paw swelling* of all animals in each group on day 44 at intraperitoneal dose of 15 mg/kg; type: functional; summary of the method: as §2
Mus musculus [23] = experiment: Tested for antiinflammatory activity on mouse type II collagen arthritis as Paw swelling* of all animals in each group on day 37 at intraperitoneal dose of 15 mg/kg; type: functional; summary of the method: as §2
Mus musculus [24] = experiment: Tested for antiinflammatory activity on mouse type II collagen arthritis as Paw swelling* of all animals in each group on day 37 at intraperitoneal dose of 9 mg/kg; type: functional; summary of the method: as §2
Mus musculus [25] = experiment: Tested for antiinflammatory activity on mouse type II collagen arthritis as Paw swelling* of all animals in each group on day 37 at intraperitoneal dose of 12 mg/kg; type: functional; summary of the method: as §2
Mus musculus [26] = experiment: Tested for antiinflammatory activity on mouse type II collagen arthritis as Paw swelling* of all animals in each group on day 37 at intraperitoneal dose of 10 mg/kg; type: functional; summary of the method: as §2
Mus musculus [27] = experiment: Incidence of disease(mouse type II collagen arthritis) was scored as the percentage of animals within each experimental group that exhibited joint or limb inflammation on day 44 at intraperitoneal of dose 10 mg/kg; type: functional; summary of the method: as §1
Mus musculus [28] = experiment: Tested for antiinflammatory activity on mouse type II collagen arthritis as Paw swelling* of all animals in each group on day 30 at intraperitoneal dose of 10 mg/kg; type: functional; summary of the method: as §2
Mus musculus [29] = experiment: Incidence of disease(mouse type II collagen arthritis) was scored as the percentage of animals within each experimental group that exhibited joint or limb inflammation on day 30 at intraperitoneal of dose 10 mg/kg; type: functional; summary of the method: as §1
Mus musculus [30] = experiment: Tested for antiinflammatory activity on mouse type II collagen arthritis as Paw swelling* of all animals in each group on day 23 at intraperitoneal dose of 10 mg/kg; type: functional; summary of the method: as §2
Mus musculus [31] = experiment: Incidence of disease(mouse type II collagen arthritis) was scored as the percentage of animals within each experimental group that exhibited joint or limb inflammation on day 37 at intraperitoneal of dose 10 mg/kg; type: functional; summary of the method: as §1
Mus musculus [32] = experiment: Tested for antiinflammatory activity on mouse type II collagen arthritis as Paw swelling* of all animals in each group on day 44 at intraperitoneal dose of 10 mg/kg; type: functional; summary of the method: as §2
Mus musculus [33] = experiment: Incidence of disease(mouse type II collagen arthritis) was scored as the percentage of animals within each experimental group that exhibited joint or limb inflammation on day 23 at intraperitoneal dose of 10 mg/kg; type: functional; summary of the method: as §1

IC50 (L1210): 3.7 nM
Compound: Nc1nc(N)c2nc(CCc3ccc(C(=O)N[C@@H](CCC(=O)O)C(=O)O)cc3)cnc2n1
Animals (Mus musculus [1]): 25%
Paw swelling (Mus musculus [2]): 2.36 mm
Animals (Mus musculus [3]): 38%
IC50 [4]: 98 nM
Paw swelling (Mus musculus [5]): 2.2 mm
Animals (Mus musculus [6]): 12%
Paw swelling (Mus musculus [7]): 2.33 mm
Paw swelling (Mus musculus [8]): 2.31 mm
Animals (Mus musculus [9]): 38%
Paw swelling (Mus musculus [10]): 2.32 mm
Animals (Mus musculus [11]): 50%
Animals (Mus musculus [12]): 38%
Animals (Mus musculus [13]): 50%
Animals (Mus musculus [14]): 50%
Animals (Mus musculus [15]): 50%
Animals (Mus musculus [16]): 0%
Animals (Mus musculus [17]): 62%
Animals (Mus musculus [18]): 38%
Paw swelling (Mus musculus [19]): 2.19 mm
Paw swelling (Mus musculus [20]): 2.21 mm
Paw swelling (Mus musculus [21]): 2.32 mm
Paw swelling (Mus musculus [22]): 2.3 mm
Paw swelling (Mus musculus [23]): 2.29 mm
Paw swelling (Mus musculus [24]): 2.28 mm
Paw swelling (Mus musculus [25]): 2.31 mm

IC50 (L1210): 3.7 nM
Compound: CCC(Cc1cnc2nc(N)nc(N)c2n1)c1ccc(C(=O)NC(CCC(=O)O)C(=O)O)s1 (centres undefined)
Paw swelling (Mus musculus [26]): 2.23 mm
Animals (Mus musculus [3]): 0%
IC50 [4]: 1.6 nM
Animals (Mus musculus [27]): 38%
Paw swelling (Mus musculus [5]): 2.15 mm
Paw swelling (Mus musculus [8]): 2.17 mm
Animals (Mus musculus [9]): 12%
Paw swelling (Mus musculus [28]): 2.15 mm
Animals (Mus musculus [29]): 0%
Paw swelling (Mus musculus [30]): 2.13 mm
Animals (Mus musculus [15]): 12%
Animals (Mus musculus [16]): 0%
Animals (Mus musculus [31]): 25%
Paw swelling (Mus musculus [32]): 2.25 mm
Animals (Mus musculus [33]): 0%
Paw swelling (Mus musculus [22]): 2.26 mm
Paw swelling (Mus musculus [23]): 2.21 mm
